MC4R ag barr: MC4R agonists recruiting beta-arrestin, primary screen, cell-based, luminescence, agonist arm of biased-ligand search | 360,000 tested, 0.98% active | Melanocortin receptor 4 (Homo sapiens), P32245 | U2OS MC4R beta-arrestin complementation; percent of melanotan II response, DMSO zero | activation, % at 8.9 µM;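 active means activation above a per-plate cutoff, the mean activation of sample wells on that plate plus 3 SD, cut at about 8% in these data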
Myeloid diff 2: induction of myeloid progenitor differentiation, primary screen, cell-based, flow cytometry, MLPCN library; AID 624256, 2012; calls only at 10 µM; ER-HoxA9 myeloid progenitors, lysozyme-GFP differentiation; 360,000 tested, 1% active;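 active means normalized GFP-positive differentiation at or above the plate's own cutoff, the solvent-only control mean plus 3 SD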;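 further: cells exposed to compound for four days before flow analysis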
Exocytosis inh: LAMP-1 surface exposure blockers, TALL-104 cells – cell-based, flow cytometry, MLPCN library, primary screen | TALL-104 LAMP-1 surface exposure; cells stimulated with thapsigargin and PMA | inhibition, % at 10 µM | 360,000 tested, 0.66% active | AID 651702, 2012;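 active means inhibition above about 55%, limit read from the data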
EBI2 antag: EBI2 receptor antagonists, beta-arrestin recruitment, primary screen, cell-based, luminescence, 7a,25-OHC stimulation, uHTS. inhibition, % at 5 µM. AID 651636, 2012. G-protein coupled receptor 183 (Homo sapiens), P32249. 7a,25-OHC stimulated. 360,000 tested, 0.81% active; in the data active means inhibition above about 38%;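 further: enzyme fragment complementation signal reports receptor beta-arrestin coupling in cells; 0% = agonist plus DMSO wells and 100% = wells without agonist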
Target sequence (P32249 whole entry, looked up, the tested form may be a part): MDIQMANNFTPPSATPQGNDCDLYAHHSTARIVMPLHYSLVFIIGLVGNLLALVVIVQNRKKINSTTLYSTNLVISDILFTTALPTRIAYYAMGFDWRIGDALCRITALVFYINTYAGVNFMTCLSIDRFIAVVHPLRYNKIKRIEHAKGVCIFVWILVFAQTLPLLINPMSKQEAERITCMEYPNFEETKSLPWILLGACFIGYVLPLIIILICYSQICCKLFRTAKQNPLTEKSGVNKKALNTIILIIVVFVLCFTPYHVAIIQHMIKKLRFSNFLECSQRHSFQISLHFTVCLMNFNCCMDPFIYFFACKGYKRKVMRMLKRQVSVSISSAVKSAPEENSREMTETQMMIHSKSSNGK
MC4R antagonist: MC4R antagonists of cAMP signaling, primary screen, cell-based, TR-FRET, antagonist arm of biased-ligand search; Melanocortin receptor 4 (Homo sapiens), P32245; MC4R-expressing cells, MTII-stimulated cAMP, LANCE TR-FRET; inhibition, % at 6.5 µM; 360,000 tested, 0.48% active;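 active means inhibition above its plate's cutoff, the mean of tested wells on that plate plus 3 SD, cut at about 29% in these data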;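 further: 0% = Melanotan II alone and 100% = Melanotan II plus saturating MCL0020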
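System: U2OS-MC4R stable cell line; Technique: Eu-cAMP/anti-cAMP TR-FRET, emission 671 nm; Repeats: single well per compound; Also added: Melanotan II; Dosing: one concentration, 6.5 µM nominal; Schedule: 30-min compound, 1-h challenge, 1-h detection, room temperature.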
Myeloid diff: inducers of myeloid progenitor differentiation, confirmation, cell-based, GFP/Mac1 flow cytometry, cherry pick 01; shares compounds with Myeloid diff 2; ER-HoxA9 myeloid progenitors, GFP/Mac1 double-positive flow; 2,300 tested, 2% active; AID 651706, 2012; calls only;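 active means share of green or green-and-red cells above 9 and 9% in run 1 or 4 and 3% in run 2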
GFP autofluor: counter-screen for myeloid differentiation promoters: compound fluorescence. 2,300 tested, 7.4% active. ER-HoxA9 myeloid progenitors, no estrogen, GFP autofluorescence flow cytometry; vehicle wells 0%, positive control 100%. AID 651707. fluorescence response, % (concentration not given with the values). shares compounds with Myeloid diff 2;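 active means over 5% cells positive for green fluorescent reporter, or over 2% positive for both it and APC stain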;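 further: range taken on the double positive population between DMSO and positive control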
An asterisk follows results filed as active. Sampled rows, rich in hits. Any-hit rate of the full collection: about 3.7%.

For O=C(CN1CCN(c2ncccn2)CC1)Nc1ccccc1-n1cccc1 the results were MC4R ag barr 2, Myeloid diff 2 active, Exocytosis inh 8, EBI2 antag 10, MC4R antagonist -8, Myeloid diff inactive and GFP autofluor 0.
Screening Cc1[nH]c2ccccc2c1C(=O)C(=O)NCc1nnnn1-c1ccc(F)cc1 returned MC4R ag barr -2, Myeloid diff 2 inactive, Exocytosis inh -2, EBI2 antag -9 and MC4R antagonist -10.
Screening COC(=O)c1cc(=O)n(Cc2cccs2)c(=Nc2ccc(F)cc2)s1 returned MC4R ag barr 1, Myeloid diff 2 inactive, Exocytosis inh -1, EBI2 antag 30 and MC4R antagonist 19.
For CCC1=NN(C(=O)CCc2ccccc2)C(O)(C(F)(F)F)C1 (stereo not given) the results were MC4R ag barr 0, Myeloid diff 2 inactive, Exocytosis inh 0, EBI2 antag 9 and MC4R antagonist 0.
CCn1c2ccccc2c2cc(N=C3SC(CC(=O)Nc4ccccc4OC)C(=O)N3C)ccc21 (stereo not given) was read as MC4R ag barr -2, Myeloid diff 2 active, Exocytosis inh 8, EBI2 antag 6, MC4R antagonist 8, Myeloid diff inactive and GFP autofluor 0.
`COc1ccc(CN=CC2=C(O)CNC2=O)cc1OC` gave MC4R ag barr 1, Myeloid diff 2 inactive, Exocytosis inh -1, EBI2 antag 0, MC4R antagonist 3, Myeloid diff inactive and GFP autofluor 0.
`CC1=CC(C)(C)N(C(=O)CNC2CCCCC2)c2cc(C)ccc21` gave MC4R ag barr 0, Myeloid diff 2 active, Exocytosis inh -2, EBI2 antag 2, MC4R antagonist 10, Myeloid diff inactive and GFP autofluor 0.
For O=C(CCCOc1ccc(Cl)cc1Cl)NCCCn1ccnc1 the results were MC4R ag barr 0, Myeloid diff 2 inactive, Exocytosis inh 8, EBI2 antag -3 and MC4R antagonist 15.
Cc1ccccc1Oc1ccc2c(c1)[C@@H]1C[C@H](N(C)C(=O)c3ccc(C#N)cc3)[C@H]([C@H](C)O)C(=O)N1CC2 was read as MC4R ag barr -1, Myeloid diff 2 inactive, Exocytosis inh -2, EBI2 antag 18 and MC4R antagonist -2.
Screening CCOC(=O)N1C(=O)C2(CCCCC2)N(c2ccccc2Cl)C1=S returned MC4R ag barr 2, Myeloid diff 2 inactive, Exocytosis inh 23, EBI2 antag 3 and MC4R antagonist 2.
For O=C(COC(=O)c1cccnc1Cl)Nc1ccc2c(c1)OCCO2 the results were MC4R ag barr 3, Myeloid diff 2 active, Exocytosis inh -2, EBI2 antag -2, MC4R antagonist 5, Myeloid diff inactive and GFP autofluor 0.
`O=C(CSc1nnc(NC2CC2)s1)c1ccc[nH]1` gave MC4R ag barr -3, Myeloid diff 2 inactive, Exocytosis inh -4, EBI2 antag -4 and MC4R antagonist -4.
Screening O=C(O)c1ccc(NC(=S)Nc2ccccc2)cc1 returned MC4R ag barr -2, Myeloid diff 2 inactive, Exocytosis inh -1, EBI2 antag -19 and MC4R antagonist 6.
Cc1ccc(C)n1NC(=O)c1cccs1 was read as MC4R ag barr 1, Myeloid diff 2 inactive, Exocytosis inh -1, EBI2 antag -17, MC4R antagonist 9, Myeloid diff inactive and GFP autofluor 0.
O=C(c1cc(-c2cccc(Cl)c2)nc2ccccc12)N1CCCC1 was read as MC4R ag barr -3, Myeloid diff 2 inactive, Exocytosis inh 15, EBI2 antag 0 and MC4R antagonist 3.
Screening CC1(C)O[C@@H]2C[C@H]3[C@@H]4C[C@H](F)C5=CC(=O)CC[C@]5(C)[C@H]4[C@@H](O)C[C@]3(C)[C@]2(C(=O)CO)O1 returned MC4R ag barr 1, Myeloid diff 2 inactive, Exocytosis inh -2, EBI2 antag -1, MC4R antagonist 12, Myeloid diff inactive and GFP autofluor 0.
`O=c1[nH][nH]c(-c2ccccc2O)c1C(C[N+](=O)[O-])c1ccc(Cl)cc1Cl` (stereo not given) gave MC4R ag barr -1, Myeloid diff 2 inactive, Exocytosis inh 0, EBI2 antag -8, MC4R antagonist 8, Myeloid diff inactive and GFP autofluor 1.
Cc1cccc(N2CCN(C(=S)NCCc3ccccc3)CC2)c1C was read as MC4R ag barr 1, Myeloid diff 2 active, Exocytosis inh -2, EBI2 antag -1, MC4R antagonist -2, Myeloid diff inactive and GFP autofluor 0.
Screening O=C(NC1CC2CCC1C2)c1ccco1 (stereo not given) returned MC4R ag barr 0, Myeloid diff 2 inactive, Exocytosis inh 3, EBI2 antag 0, MC4R antagonist -2, Myeloid diff inactive and GFP autofluor 0.
O=C(O)c1cc(NC(=O)C2CCCO2)cc(NC(=O)C2CCCO2)c1 (stereo not given) was read as MC4R ag barr 3, Myeloid diff 2 active, Exocytosis inh 3, EBI2 antag 4, MC4R antagonist -2, Myeloid diff inactive and GFP autofluor 0.
OC[C@@H]1CN(Cc2ccco2)C[C@H](n2cnc3c(NC4CCC4)ncnc32)O1 was read as MC4R ag barr 0, Myeloid diff 2 inactive, Exocytosis inh -10, EBI2 antag -14 and MC4R antagonist -4.
`COc1ccc2[nH]c(C(=O)Nc3ccc4c(c3)OCO4)cc2c1` gave MC4R ag barr -1, Myeloid diff 2 inactive, Exocytosis inh 9, EBI2 antag 1 and MC4R antagonist 9.
CC(C)N(C(=O)[C@H]1C[C@H](CC(=O)NCc2cccc(C(F)(F)F)c2)C(=O)N2CCc3c([nH]c4cc(-c5ccco5)ccc34)[C@]12C)C(C)C was read as MC4R ag barr 3, Myeloid diff 2 inconclusive, Exocytosis inh 19, EBI2 antag 19, MC4R antagonist 6, Myeloid diff inactive and GFP autofluor 0.
For CCCCNc1c(-c2cc3ccccc3o2)nc2nc(C)cc(C)n12 the results were Myeloid diff 2 active, Exocytosis inh -1, EBI2 antag 0, Myeloid diff inactive and GFP autofluor 1.

High-throughput results from PubChem BioAssay.
